Shown are actives, neighbours in structure and some others; about 2.7% of the full set was active somewhere.
ABCB1 block: human ABCB1 inhibition, ABCG2 as counter-screen. CCRF-Adr cells, JC-1 efflux, flow cytometry. inhibition, % at 6.6 µM. 190,000 tested, 0.067% active. AID 1326; in the data active = inhibition above about 40%;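 also: 0% = vehicle and 100% = reference inhibitor; higher value means more JC-1 retained so stronger ABCB1 efflux block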
DTT redox prof: compounds producing H2O2 with reducing agent – biochemical, NIH compound library profiling, artefact control for MLSCN library redox annotation, primary screen | 200,000 tested, 0.03% active | AID 878 | DTT-dependent redox cycling H2O2, phenol red/HRP absorbance; 100% = 100 µM peroxide control, 0% = buffer | activation, % at 10 µM;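 active = activation of at least 50% relative to the plate's high and low controls in the primary single-dose screen; inactive = activation below 50%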;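 also: compound incubated with DTT at 0.8 mM final as the reducing agent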
FLuc inh counter: counter-screen for luciferase assay inhibitors: firefly luciferase inhibition; inhibition, % at 10 µM; ATPLite firefly luciferase biochemical luminescence, 10 min; 200,000 tested, 1.5% active; P08659;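 active = inhibition above about 50% when tested at 10 µM, limit read from the data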
ABCG2 block: blocks JC-1 efflux by human ABCG2 transporter; Q9UNQ0; IgMXP3 cells, flow cytometry; inhibition, % at 6.6 µM; 190,000 tested, 0.1% active;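 active = inhibition above 80%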;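 also: 0% = DMSO and 100% = nicardipine control wells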
Target sequence (Q9UNQ0 whole entry, looked up): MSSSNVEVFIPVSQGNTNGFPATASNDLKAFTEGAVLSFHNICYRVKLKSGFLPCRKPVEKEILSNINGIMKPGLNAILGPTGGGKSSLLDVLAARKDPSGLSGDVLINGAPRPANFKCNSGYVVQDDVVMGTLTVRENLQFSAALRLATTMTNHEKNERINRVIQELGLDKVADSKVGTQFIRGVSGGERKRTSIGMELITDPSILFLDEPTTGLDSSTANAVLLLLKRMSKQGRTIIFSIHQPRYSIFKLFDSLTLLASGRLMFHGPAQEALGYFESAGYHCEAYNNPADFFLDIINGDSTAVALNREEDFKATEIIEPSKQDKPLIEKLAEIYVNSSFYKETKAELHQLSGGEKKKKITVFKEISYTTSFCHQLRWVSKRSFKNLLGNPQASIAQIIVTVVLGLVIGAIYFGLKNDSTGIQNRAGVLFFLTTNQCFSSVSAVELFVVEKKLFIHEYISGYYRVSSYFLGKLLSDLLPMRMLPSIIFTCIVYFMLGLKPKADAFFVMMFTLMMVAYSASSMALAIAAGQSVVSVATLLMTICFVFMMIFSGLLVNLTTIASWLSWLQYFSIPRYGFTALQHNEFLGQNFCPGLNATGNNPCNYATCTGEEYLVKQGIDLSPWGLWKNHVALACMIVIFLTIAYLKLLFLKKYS
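Test system: IgMXP3 cells (ABCG2) mixed with DDAO far-red-labelled CCRF-Adr cells (ABCB1). Reagent: JC-1 transporter substrate. Compound dosing: single test compound dose, 6.6 µM final. Times: 10 min compound exposure, 25 °C. Detection: flow cytometry of retained JC-1 fluorescence. Read-out basis: efflux inhibition in percent versus controls. Controls: nicardipine and DMSO wells.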
FLuc stim CS: firefly luciferase counter-screen for stimulation assays | 200,000 tested, under 10 active | ATPlite luciferase biochemical, luminescence, 10 min; 0 = ATP-free wells, 1 = DMSO control | AID 1027 | P08659 | activation factor at 10 µM;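 active = luciferase activation factor, scaled between plate controls, of at least 2 with compound at 10 µM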
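Material: Luciferase/luciferin reagent mix; Doses: test compounds dosed from 2 mM stocks in 100% DMSO; Schedule: 10 min incubation after luciferase reagent addition, room temperature; Measured by: luminescence from luciferase reaction; Read-out: luminescence gain marking luciferase activators.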
Measles CPE: protection of cells from measles virus; AID 841; Measles virus-infected cells, CPE protection, absorbance; protection (pct of control), % at 4 µM; 140,000 tested, 1.5% active; in the data active = protection mostly above about 24%, no sharp cut-off; inactive = mostly below about 26%
Numbers without * were called inactive; · = no result given.

SMILES | ABCB1 block | DTT redox prof | FLuc inh counter | ABCG2 block | FLuc stim CS | Measles CPE
CC1(C)CC(=O)c2cnc(NCC3CCCO3)nc2C1 (configuration not stated) | 0.2 | 1.8 | -3.4 | 1.4 | 1 | 29.7*
O=C(Nc1ccc(F)cc1)c1csc(Cc2ccccc2)n1 | -0.1 | 0.7 | 52.7* | 0.0 | 0.5 | ·
CCC(C)(C)n1nnnc1CN1CCc2ccccc21 | 0.5 | -0.4 | -4.3 | 1.5 | 1 | 72.8*
Cc1ccc(C(=O)COC(=O)c2cccs2)cc1 | 0.4 | 3.0 | 91.5* | 0.0 | 0.1 | 4.0
O=C(C(c1ccccc1)c1ccccc1)N1CCC(c2nc(-c3ccccc3Cl)no2)CC1 | 0.0 | 1.1 | · | 0.4 | · | 37.0*
CC1=C(C(=O)OC2CCCCCCC2)C(c2cc3c(cc2Br)OCO3)CC(=O)N1 (configuration not stated) | 0.8 | -1.7 | -3.3 | 2.0 | 1 | 7.8
O=C(CC1NCCc2ccccc21)Nc1ccc(Cl)cc1 (configuration not stated) | 0.6 | -1.5 | -4.9 | 4.3 | 1 | ·
c1ccc(-c2nc3ccccc3s2)nc1 | 0.5 | 1.5 | 61.1* | 3.4 | 0.4 | 8.1
Cc1oc(-c2cccc(F)c2)nc1CN(Cc1ccccc1)C[C@@H]1CCC(=O)N1 | 2.2 | 0.5 | -6.4 | 1.8 | 1.1 | ·
COCc1nnc(NC(=O)c2cccs2)s1 | 0.4 | 0.6 | -0.8 | 12.1 | 1 | 8.8
O=c1c2ccccc2nc(N/N=C/c2ccc(O)cc2)n1O | -0.5 | -4.7 | 93.8* | -2.0 | 0.1 | 1.1
Nc1nc2ccc(-c3nc4ccccc4o3)cc2s1 | 0.2 | 0.0 | 58.4* | 1.8 | 0.4 | 4.1
Cc1ccc(/C=N/OC(=O)c2nn(C)cc2Cl)cc1 | 0.4 | -0.5 | 76.0* | 13.1 | 0.2 | ·
Cc1ccc(NC(=O)c2c(C)nc3ccccn23)cc1C | 0.8 | -0.4 | 67.1* | 4.4 | 0.3 | ·
Cc1ccc(Nc2nc(CSc3nnc(-c4cccnc4)n3-c3ccccc3C)cs2)cc1 | 3.1 | 21.7 | 0.7 | 0.0 | 1 | 53.4*
N#C/C(=C/c1ccc(CNS(=O)(=O)c2ccccc2)o1)C(=O)NCc1ccccc1 | 1.0 | 0.0 | -5.9 | 6.3 | 1.1 | 6.2
CCOC(=O)N1CCN(C(=O)CCC(=O)N2CCOc3ccc(C)cc32)CC1 | 0.1 | -1.9 | -2.0 | 3.0 | 1 | 7.0
CC(C)=CC(=O)Nc1nnc(-c2ccccc2)s1 | 0.2 | 1.7 | 3.0 | 0.5 | 1 | 0.7
CN(CCOc1ccc(-c2ccn(S(=O)(=O)c3cccc4ccccc34)n2)cc1)c1ccccn1 | 0.1 | 1.7 | -5.3 | -0.5 | 1.1 | 44.4*
CCOC(=O)C1CCN(c2ccc(C(N)=O)cc2[N+](=O)[O-])CC1 | 0.1 | 0.0 | -4.6 | 31.9 | 1 | 1.1
N#CC1=C(N)OC2=C(C(=O)CC(c3ccccc3)C2)C1c1ccoc1 (configuration not stated) | 0.9 | 0.7 | -2.1 | 14.4 | 1 | 30.4*
COc1ccc(-n2nc(C(=O)NCC(=O)NCc3ccc(F)cc3)c3ccccc3c2=O)c(OC)c1 | 0.3 | -2.5 | -6.4 | 1.1 | 1.1 | 86.8*
CC(=O)c1sc(NC(=O)c2cc(=O)c3ccccc3o2)nc1C | -0.6 | -2.3 | 83.3* | 0.5 | 0.2 | ·
CCCNC(=O)NC(=O)CSc1ccc(C)cc1C | 0.1 | -0.1 | -3.0 | 1.8 | 1 | ·
COc1cccc(C(=O)Nc2ccc(-c3nnc(-c4ccco4)o3)cc2)c1 | -0.5 | 1.6 | -4.2 | -1.3 | 1 | 29.5
SMILES | ABCB1 block | DTT redox prof | FLuc inh counter | ABCG2 block | FLuc stim CS | Measles CPE
CN(C)/C=C/C(=O)c1ccc(-n2cccc2)cc1 | 0.0 | -0.9 | 84.8* | 1.1 | 0.2 | ·
COc1ccc2[nH]c(-c3ccc(C)cc3)cc(=O)c2c1 | 0.8 | 0.1 | 93.4* | 8.3 | 0.1 | 2.6
N#Cc1c(-c2ccccc2)cc(-c2ccccc2)nc1Br | -0.7 | 0.7 | -2.3 | 3.7 | 1 | 10.6
O=C(Nc1ccc(-c2cn3ccsc3n2)cc1)C1CCCC1 | 0.2 | 2.8 | 88.0* | 2.5 | 0.1 | 4.0
OC(COCc1cccs1)CN1CCN(c2cccc(Cl)c2)CC1 (configuration not stated) | 1.5 | 0.1 | -4.2 | 4.3 | 1 | 53.6*
O=C(NCCc1ccccc1)C1CCN(S(=O)(=O)c2cccc3nsnc23)CC1 | 0.6 | 0.6 | 0.4 | 2.2 | 1 | 49.1*
CCOC(=O)Cn1nc(C)n(-c2ccc(F)cc2)c1=O | 0.4 | 0.1 | -3.7 | 1.5 | 1 | ·
O=C(N/N=C\c1ccc(Cl)s1)c1ccc(Cn2cccn2)o1 | 0.4 | 3.9 | 1.7 | 2.5 | 1 | 7.1
Cc1c(C(=O)NC2=NCCS2)oc2ccccc12 | 0.3 | 1.4 | 51.0* | 7.6 | 0.5 | 2.6
COc1ccc(/C=C/C(=O)Nc2cccc(C(C)=O)c2)cc1 | · | 0.2 | 69.6* | -0.3 | 0.3 | 10.9
COc1ccc(OCC(=O)Nc2nccs2)cc1 | 0.6 | -0.5 | 75.3* | 1.4 | 0.2 | ·
Cc1cc(Nc2ccccc2Cl)n2nnnc2n1 | 0.5 | 3.8 | -4.0 | 0.8 | 1 | 14.6
COc1cccc(/C=N/c2oc(-c3ccccc3)cc2C#N)c1O | 0.0 | 1.1 | 10.3 | 0.6 | 0.9 | 7.4
Cc1ccc(S(=O)(=O)Oc2ccc(/C=N/NC(=O)c3nn(C)cc3Cl)cc2)cc1 | 0.6 | 0.2 | -4.9 | 4.4 | 1 | 3.1
CCOc1ccccc1N(C(=O)Cn1nnnc1-c1ccc(C)o1)C(CC)C(=O)NC(C)(C)C (configuration not stated) | 7.8 | 0.3 | -4.1 | 13.1 | 1 | 39.4*
Cc1cccc(C)c1OCCn1nc(C(=O)O)c2ccccc2c1=O | 2.0 | -2.1 | -3.4 | 32.7 | 1 | 3.5
CCOC(=O)Cc1csc(NC(=O)/C=C\c2ccccc2)n1 | 0.0 | -1.5 | 59.4* | -0.5 | 0.4 | ·
CCC(=O)Nc1nc(-c2ccc3c(c2)CC(C)N3S(C)(=O)=O)cs1 (configuration not stated) | 0.6 | 0.0 | -5.7 | 2.7 | 1.1 | ·
Cc1ccc([N+](=O)[O-])c2c1C(N1CC(C)OC(C)C1)C(C)(C)O2 (configuration not stated) | 0.8 | -2.1 | -5.6 | 1.8 | 1.1 | ·
CC(C)c1ccc(OCc2cccc(C(=O)N/N=C/c3cccnc3)c2)cc1 | -0.2 | -0.3 | 42.4 | 9.1 | 0.6 | 3.7
CC1Cc2ccccc2N1C(=O)CSc1nnc(Cn2nnc3ccccc32)n1C (configuration not stated) | -0.1 | 0.0 | 2.8 | 0.9 | 1 | 36.5*

High-throughput results deposited in PubChem by several laboratories.
